# Many of the other results were omitted from the sample, so hits are more common in it than they were.
# T cell HTS: T cell immune modulation candidate. 2C CD8+ T cell-vesicle binding, flow cytometry; hits give low values. response (vesicle binding), % at 7 µM. 330,000 tested, 0.068% active;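 active = response, share of CD8 T cells binding vesicles, and their 90th percentile fluorescence all below set limits, cut at about 80% in these data, passing the limit was not always enough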;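 also: values below 100% mean blocked vesicle binding to the CD8+ T cells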
#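 incubation = binding step 1.5 h, 37 °C, antibody labelling 20 min, ice | test system = 2C mouse CD8+ T cells | read-out basis = percent CD8+ FL2 mean versus row control | controls = Peptide-free naked vesicles (low) and QL9 vesicles with 0.7% DMSO vehicle (high) | detection = flow cytometry of vesicle-bound cells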
# Glyco luc inh: blocks N-linked glycosylation in D54 reporter cells; D54 ERlucT glycosylation luciferase reporter, 24 h; percent of 100 nM tunicamycin response; AID 588692; reporter increase, % at 12.5 µM; 360,000 tested, 0.23% active;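 active = mean luciferase reporter signal, scaled so untreated is 0 and the glycosylation-blocking control 100, at or above a set limit in every replicate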;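 also: luciferase carries N-glycosylation sites so blocking glycosylation raises the light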
# ALR H2O2 inh: human ALR oxidase inhibition via reduced H2O2 | 290,000 tested, 3.8% active | purified ALR, DTT oxidation, H2O2 HRP-luminol luminescence | inhibition, % (no concentration beside the values) | AID 485317 | P55789;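 active = mean replicate inhibition above about 79%, with every replicate also reaching it, limit read from the data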
# Target sequence (P55789 whole entry, looked up): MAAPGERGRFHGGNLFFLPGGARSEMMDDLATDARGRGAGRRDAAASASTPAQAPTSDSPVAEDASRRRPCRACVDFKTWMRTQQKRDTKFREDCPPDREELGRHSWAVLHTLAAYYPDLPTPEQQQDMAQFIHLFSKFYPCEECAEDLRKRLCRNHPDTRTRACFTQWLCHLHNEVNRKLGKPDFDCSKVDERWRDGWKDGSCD
# A number is an active result; . = inactive; ? = inconclusive; / = not tested or not shown.
SMILES,T cell HTS,Glyco luc inh,ALR H2O2 inh
Cc1ccc(NC2CCCN(C(=O)CCC(=O)c3ccccc3)C2)cc1C (stereo not drawn),/,.,/
NS(=O)(=O)c1ccc(SCc2ccccc2)nc1,.,.,.
CC(C)(C)NCC(O)CON=C1c2ccccc2-c2ccccc21 (stereo not drawn),.,35,.
O=C1CC(Nc2ccc(N3CCOCC3)cc2)C(=O)N1c1cccc(C(F)(F)F)c1 (stereo not drawn),.,.,/
CN(c1ccc(-c2csc(NC(=O)CCCc3nc4ccccc4c(=O)[nH]3)n2)cc1)S(C)(=O)=O,/,.,/
Nc1nc(N)nc(-c2cc([N+](=O)[O-])ccc2O)n1,.,.,.
COc1ccc2nc(NC(=O)CCc3cc(OC)c(OC)c(OC)c3)sc2c1,.,.,/
CC1=C(C(=O)N2CCN(c3cc(C)ccc3C)CC2)C2(CCCCC2)OC1=O,.,.,87
COc1ccc(Nc2c3c(nc4ccccc24)CCCC3)cc1OC,.,.,98.8
COc1ccc(C=CC(=O)c2c(OC)cc(OC)c(OC)c2O)cc1,/,29,/
Cn1nnc2cc(C(=O)Nc3ccccc3F)ccc21,.,.,.
COc1ccc(/C=C\c2nc(O)c([N+](=O)[O-])c(=O)[nH]2)cc1O,.,.,.
Cc1cccc(C(=O)Nc2sc3c(c2C(=O)O)CCC3)c1,.,.,.
O=C(COC(=O)CNC(=O)c1cccc(OC(F)F)c1)NNC(=O)c1ccccc1,.,.,.
CC(=O)Nc1cccc(-c2ccnc3c2CC(C)(C(=O)NCCC(F)(F)F)O3)c1 (stereo not drawn),/,25.0,/
C[C@H](O)[C@@H]1C(=O)N2CCc3c([nH]c4ccccc34)[C@@H]2C[C@@H]1N(C)C(=O)c1cc(Cl)cc(Cl)c1,/,.,/
COC(=O)c1c(NC(=O)CN2CCN(Cc3ccc4c(c3)OCO4)CC2)sc(C)c1C,.,.,97.3
C/C(=N\NC(=O)C(c1ccccc1)c1ccccc1)c1ccc(O)cc1,.,.,90
Cc1cccc(-n2c(N)cc(=O)nc2SCC(=O)Nc2ccccc2)c1,.,.,98
CCOc1cc(N2CCOCC2)c(OCC)cc1NC(=O)c1ccc(NC(C)=O)cc1,.,.,.
CCOc1ccc(C2C3=C(CC(C)(C)CC3=O)N(CCCOC)C3=C2C(=O)CC(C)(C)C3)cc1OC,/,.,/
CCCCNC(=O)C1(C)CCN1C(=O)c1csnn1 (stereo not drawn),/,.,/
COc1cccc(CNc2ccc3[nH]c(=O)[nH]c3c2)c1OCc1ccc(F)cc1,.,.,?
O=C(CCNC(=O)c1ccc([N+](=O)[O-])cc1)Nc1nc2ccccc2[nH]1,/,.,/
CCOc1ccc(S(=O)(=O)N2CCCCC2)cc1NC(=O)CN1C(=O)NC(C)(c2ccc(C)cc2)C1=O (stereo not drawn),.,.,.
SMILES,T cell HTS,Glyco luc inh,ALR H2O2 inh
O=C(O)c1ccc(N/N=C/C2=C(N3CCOCC3)C(=C\c3ccccc3)/CC2)cc1,.,.,97
Nc1n[nH]c2cc(=O)n(-c3cccc(C(F)(F)F)c3)nc12,.,.,93
CC(C)c1ccc(NC2CCCN(C(=O)c3cnsn3)C2)cc1 (stereo not drawn),.,.,96
CC(CN1C(C)CCCC1C)OC(=O)c1ccc(F)cc1 (stereo not drawn),.,.,.
CC1=C(C(=O)OCCOC(C)C)C(c2cccnc2)C2=C(CCCC2=O)N1 (stereo not drawn),.,.,.
CCOc1cc(/C=N/NC(=O)C2CC2)ccc1OC(C)C,.,.,.
Cc1c(C(=O)OCC(=O)N2CCCCC2C)oc2ccccc12 (stereo not drawn),.,.,/
Cc1c(C(=O)O)cccc1-n1c(C)cc(/C=C(/C#N)C(=O)NCc2ccccc2)c1C,.,.,.
Cc1cccc(/N=C/c2c(O)[nH]c3ccccc23)n1,.,.,.
COc1cc(-c2coc3c(C(=O)NCc4ccc(OC)c(OC)c4)cccc23)ccc1O,/,90.9,/
O=C(Oc1ccccc1)n1c(=S)oc2ccccc21,.,.,.
Fc1ccc(CNc2ccc(N3CCN(Cc4ccccc4)CC3)cc2)cc1,.,.,89
CCc1ccccc1NC(=O)CN1CCN(C(=O)c2cccc(-n3cnnn3)c2)CC1,.,.,.
O=C(CCn1cccn1)N1CCCC(N2CCN(c3cccc(Cl)c3)CC2)C1 (stereo not drawn),.,.,93
CC(C)c1nc(SCC(=O)NCC2CCCO2)c2c(=O)n(C)c(=O)n(C)c2n1 (stereo not drawn),.,.,.
CSC1=NC(C(Cl)(Cl)Cl)N=C(c2ccc(C)cc2)N1 (stereo not drawn),.,.,.
CC(=O)N1c2ccc(S(=O)(=O)NCC3CCC(C(=O)NC4CCCCC4)CC3)cc2CC1C (stereo not drawn),.,.,.
